In ChEMBL document CHEMBL1156148, “Isolation, structure and biological activities of platencin A(2)-A(4) from Streptomyces platensis” (Bioorg Med Chem, 2010):
In brackets after ≈: the same amount, converted by molar mass.

Legend:
Bacillus subtilis = assay: Antibacterial activity against Bacillus subtilis MB964 after 20 hrs by NCCLS method; format: functional; settings: MB964, 20 h
Procedure, shortened: (§1)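 Twofold serial broth dilution in cation-adjusted Mueller Hinton broth per NCCLS guidelines. Inoculum 10^5 CFU/mL, incubated at 37 °C for 20 h with compound in growth medium. MIC taken as the lowest concentration preventing visible growth.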

Staphylococcus aureus [1] = assay: Antibacterial activity against Staphylococcus aureus Smith after 20 hrs by NCCLS method; format: functional; procedure, shortened: as §1
Staphylococcus aureus [2] = assay: Antibacterial activity against Staphylococcus aureus expressing FabF antisense plasmid S1-1941 assessed as minimum concentration required to produce differential zone of clearance after 18 hrs by antisense two-plate differential sensitivity cellular assay relative to control; format: functional
Procedure, shortened: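 S. aureus RN450 carrying the fabF antisense plasmid S1–1941, plus a vector-only control strain, grown 18–20 h at 37 °C in LB with 34 µg/mL chloramphenicol. Seeded at 1:1000 of OD 3.0 into LB agar with 0.2% glucose and 15 µg/mL chloramphenicol; antisense plates also got 50 mM xylose. Samples added to agar wells, incubated 18 h at 37 °C, and zones measured. MDC was found by twofold serial dilution.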

HeLa = assay: Cytotoxicity against human HeLa cells by MTT assay; format: functional, cell-based
Staphylococcus aureus [3] = assay: Antibacterial activity against Staphylococcus aureus Lin after 20 hrs by NCCLS method in presence of 50 % serum; format: functional
Escherichia coli [4] = assay: Antibacterial activity against wild type Escherichia coli MB2884 after 20 hrs by NCCLS method; format: functional; settings: MB2884, 20 h; procedure, shortened: as §1
[5] = Inhibition of Staphylococcus aureus FAS2 assessed as 2-[14C]malonyl-CoA incorporation after 90 mins by scintillation counting
Procedure, shortened: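 Partially purified S. aureus fatty-acid synthesis enzyme mix (1.26 µg) preincubated 20 min at room temperature with serially diluted compound. Buffer: 100 mM sodium phosphate pH 7.0, EDTA, NADPH, NADH, DTT, β-mercaptoethanol, 20 µM octanoyl-CoA (or lauroyl-CoA), 4% DMSO, 5 µM ACP. Started with 4 µM final [2-14C]malonyl-CoA, run 90 min at 37 °C, stopped with perchloric acid, and counted by scintillation on phospholipid-coated flash plates.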

Candida albicans = assay: Antifungal activity against Candida albicans after 20 hrs by NCCLS method; format: functional; procedure, shortened: as §1
Escherichia coli [6] = assay: Antibacterial activity against envelope disrupted Escherichia coli MB5746 after 20 hrs by NCCLS method; format: functional; settings: MB5746, 20 h; procedure, shortened: as §1
Enterococcus faecalis = assay: Antibacterial activity against Enterococcus faecalis CL8516 after 20 hrs by NCCLS method; format: functional; settings: CL8516, 20 h; procedure, shortened: as §1
Haemophilus influenzae = assay: Antibacterial activity against Haemophilus influenzae MSD2261 after 20 hrs by NCCLS method; format: functional; settings: MSD2261, 20 h; procedure, shortened: as §1

Row | MIC (Bacillus subtilis) [µg/mL] | MIC (Staphylococcus aureus [1]) [µg/mL] | MIC (Staphylococcus aureus [3]) [µg/mL] | MIC (Escherichia coli [4]) [µg/mL] | IC50 [5] [µg/mL] | MIC (Candida albicans) [µg/mL] | MIC (Escherichia coli [6]) [µg/mL] | MIC (Enterococcus faecalis) [µg/mL] | MIC (Haemophilus influenzae) [µg/mL] | SMILES | Activity (Staphylococcus aureus [2]) [µg/mL] | IC50 (HeLa) [µM]
1 | 64 (≈ 145 µM) | 16 (≈ 36.2 µM) | > 64 | > 64 | 7.1 (≈ 16.1 µM) | > 64 | 16 (≈ 36.2 µM) | 64 (≈ 145 µM) | 64 (≈ 145 µM) | C=C1[C@H]2CC[C@@]3(C=CC(=O)[C@@](C)(CCC(=O)Nc4c(O)ccc(C(=O)O)c4O)[C@@H]3C2)[C@H]1O [PLATENCIN A3] | 20 | > 100
2 | > 64 | > 64 | > 64 | > 64 | 25.1 (≈ 56.6 µM) | > 64 | 32 (≈ 72.2 µM) | > 64 | > 64 | C[C@@]1(O)C[C@@]23C=CC(=O)[C@@](C)(CCC(=O)Nc4c(O)ccc(C(=O)O)c4O)[C@@H]2C[C@@H]1CC3 [PLATENCIN A4] | 100 | > 100

Row | SMILES | MIC (Bacillus subtilis) [µg/mL] | MIC (Staphylococcus aureus [1]) [µg/mL] | MIC (Staphylococcus aureus [3]) [µg/mL] | MIC (Escherichia coli [4]) [µg/mL] | IC50 [5] [µg/mL] | MIC (Candida albicans) [µg/mL] | MIC (Escherichia coli [6]) [µg/mL] | MIC (Enterococcus faecalis) [µg/mL] | MIC (Haemophilus influenzae) [µg/mL] | Activity (Staphylococcus aureus [2]) [µg/mL] | IC50 (HeLa) [µM]
3 | C=C1C[C@@]23C=CC(=O)[C@@](C)(CCC(=O)Nc4c(O)ccc(C(=O)O)c4O)[C@@H]2C[C@@H]1CC3 [PLATENCIN] | 1 (≈ 2.35 µM) | 0.5 (≈ 1.18 µM) | 8 | > 64 | 12 (≈ 28.2 µM) | > 64 | 2 (≈ 4.7 µM) | 2 (≈ 4.7 µM) | 64 (≈ 150 µM) | 0.2 | 86
